From ChEMBL document CHEMBL1687901 (J Med Chem, 2011)
In brackets after ≈: the same amount, converted by molar mass.

Tests used:
Type in all cases: functional
Escherichia coli [1] = test: Antibacterial activity against tetracycline-resistant Escherichia coli isolate 155 harboring tet(A) gene by CLSI M07-A8 method
Summary of the method: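 MICs were determined by CLSI broth microdilution in freshly prepared cation-adjusted Mueller Hinton broth, kept at 4 °C before use. Defibrinated horse blood was added as appropriate. The highest concentration tested was 32 μg/mL. Runs met QC ranges for comparator antibiotics with ATCC quality control strains.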

Streptococcus pneumoniae [2] = test: Antibacterial activity against tetracycline-resistant Streptococcus pneumoniae isolate 160 harboring tet(M) gene by CLSI M07-A8 method
Summary of the method: (§1)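 MICs were determined by CLSI broth microdilution in freshly prepared cation-adjusted Mueller Hinton broth, kept at 4 °C before use. Defibrinated horse blood was added as appropriate. Runs met QC ranges for comparator antibiotics with ATCC quality control strains.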

Streptococcus pneumoniae [3] = test: Antibacterial activity against Streptococcus pneumoniae ATCC 49619 by CLSI M07-A8 method
Staphylococcus aureus [4] = test: Antibacterial activity against wild type Staphylococcus aureus Smith ATCC 13709 by CLSI M07-A8 method
Staphylococcus aureus [5] = test: Antibacterial activity against tetracycline-resistant Staphylococcus aureus isolate 161 harboring tet(M) gene by CLSI M07-A8 method; summary of the method: as §1
Klebsiella pneumoniae = test: Antibacterial activity against Klebsiella pneumoniae ATCC 13883 by CLSI M07-A8 method
Escherichia coli [6] = test: Antibacterial activity against Escherichia coli ATCC 25922 by CLSI M07-A8 method
Staphylococcus aureus [7] = test: Antibacterial activity against tetracycline-resistant Staphylococcus aureus isolate 158 harboring tet(K) gene by CLSI M07-A8 method; summary of the method: as §1
Escherichia coli [8] = test: Inhibition of protein synthesis in Escherichia coli S30 extract by coupled transcription/translation assay
Summary of the method: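 Coupled transcription/translation used an E. coli S30 extract with a firefly luciferase reporter. Compounds were diluted in water and tested as a three-point titration in duplicate. Reactions ran 1 h at 37 °C and were stopped on ice for 5 min, then luciferase substrate was added and luminescence read. Percent inhibition was calculated against uninhibited controls averaged per plate, and IC50 derived.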

CN(C)[C@@H]1C(O)=C(C(N)=O)C(=O)[C@@]2(O)C(O)=C3C(=O)c4c(O)cnc(F)c4C[C@H]3C[C@@H]12.Cl
MIC (Escherichia coli [1]): > 32 µg/mL
MIC (Streptococcus pneumoniae [2]): 8 µg/mL
MIC (Streptococcus pneumoniae [3]): 0.016 µg/mL
MIC (Staphylococcus aureus [4]): 0.063 µg/mL
MIC (Staphylococcus aureus [5]): 8 µg/mL
MIC (Klebsiella pneumoniae): 0.5 µg/mL
MIC (Escherichia coli [6]): 0.25 µg/mL
MIC (Staphylococcus aureus [7]): 8 µg/mL

CNc1nc(Cl)c2c(c1O)C(=O)C1=C(O)[C@]3(O)C(=O)C(C(N)=O)=C(O)[C@@H](N(C)C)[C@@H]3C[C@@H]1C2.Cl.Cl.Cl
MIC (Escherichia coli [1]): 32 µg/mL
MIC (Streptococcus pneumoniae [2]): 4 µg/mL
MIC (Streptococcus pneumoniae [3]): 0.016 µg/mL
MIC (Staphylococcus aureus [4]): 0.016 µg/mL
MIC (Staphylococcus aureus [5]): 1 µg/mL
MIC (Klebsiella pneumoniae): 0.5 µg/mL
MIC (Escherichia coli [6]): 0.125 µg/mL
MIC (Staphylococcus aureus [7]): 2 µg/mL

CN(C)c1cc(CNCC(C)(C)C)c(O)c2c1C[C@H]1C[C@H]3[C@H](N(C)C)C(O)=C(C(N)=O)C(=O)[C@@]3(O)C(O)=C1C2=O [OMADACYCLINE]
MIC (Escherichia coli [1]): 16 µg/mL (≈ 28.7 µM)
MIC (Streptococcus pneumoniae [2]): 0.125 µg/mL (≈ 0.225 µM)
MIC (Streptococcus pneumoniae [3]): 0.031 µg/mL (≈ 0.0557 µM)
MIC (Staphylococcus aureus [4]): 0.5 µg/mL (≈ 0.898 µM)
MIC (Staphylococcus aureus [5]): 2 µg/mL (≈ 3.59 µM)
MIC (Klebsiella pneumoniae): 2 µg/mL (≈ 3.59 µM)
MIC (Escherichia coli [6]): 2 µg/mL (≈ 3.59 µM)
MIC (Staphylococcus aureus [7]): 0.25 µg/mL (≈ 0.449 µM)

CC(C)CCNc1nc(Cl)c2c(c1O)C(=O)C1=C(O)[C@]3(O)C(=O)C(C(N)=O)=C(O)[C@@H](N(C)C)[C@@H]3C[C@@H]1C2.Cl.Cl.Cl
MIC (Escherichia coli [1]): > 32 µg/mL
MIC (Streptococcus pneumoniae [2]): 32 µg/mL
MIC (Streptococcus pneumoniae [3]): 8 µg/mL
MIC (Staphylococcus aureus [4]): 0.25 µg/mL
MIC (Staphylococcus aureus [5]): 2 µg/mL
MIC (Klebsiella pneumoniae): > 32 µg/mL
MIC (Escherichia coli [6]): > 32 µg/mL
MIC (Staphylococcus aureus [7]): 0.25 µg/mL

CN(C)CCNc1nc(Cl)c2c(c1O)C(=O)C1=C(O)[C@]3(O)C(=O)C(C(N)=O)=C(O)[C@@H](N(C)C)[C@@H]3C[C@@H]1C2.Cl
MIC (Escherichia coli [1]): 32 µg/mL
MIC (Streptococcus pneumoniae [2]): 2 µg/mL
MIC (Streptococcus pneumoniae [3]): 0.5 µg/mL
MIC (Staphylococcus aureus [4]): 2 µg/mL
MIC (Staphylococcus aureus [5]): 4 µg/mL
MIC (Klebsiella pneumoniae): 8 µg/mL
MIC (Escherichia coli [6]): 4 µg/mL
MIC (Staphylococcus aureus [7]): 1 µg/mL

CN(C)c1ccc(O)c2c1C[C@H]1C[C@H]3[C@H](N(C)C)C(O)=C(C(N)=O)C(=O)[C@@]3(O)C(O)=C1C2=O [MINOCYCLINE]
MIC (Escherichia coli [1]): 8 µg/mL (≈ 17.5 µM)
MIC (Streptococcus pneumoniae [2]): 8 µg/mL (≈ 17.5 µM)
MIC (Streptococcus pneumoniae [3]): < 0.016 µg/mL
MIC (Staphylococcus aureus [4]): 0.125 µg/mL (≈ 0.273 µM)
MIC (Staphylococcus aureus [5]): 16 µg/mL (≈ 35 µM)
MIC (Escherichia coli [6]): 0.5 µg/mL (≈ 1.09 µM)
MIC (Staphylococcus aureus [7]): 0.25 µg/mL (≈ 0.546 µM)

CN(C)[C@@H]1C(O)=C(C(N)=O)C(=O)[C@@]2(O)C(O)=C3C(=O)c4c(O)c(-c5ccccc5)nc(Cl)c4C[C@H]3C[C@@H]12.Cl
MIC (Escherichia coli [1]): > 32 µg/mL
MIC (Streptococcus pneumoniae [2]): 8 µg/mL
MIC (Streptococcus pneumoniae [3]): 8 µg/mL
MIC (Staphylococcus aureus [4]): 1 µg/mL
MIC (Staphylococcus aureus [5]): 2 µg/mL
MIC (Klebsiella pneumoniae): > 32 µg/mL
MIC (Escherichia coli [6]): > 32 µg/mL
MIC (Staphylococcus aureus [7]): 1 µg/mL

CCCNc1nc(Cl)c2c(c1O)C(=O)C1=C(O)[C@]3(O)C(=O)C(C(N)=O)=C(O)[C@@H](N(C)C)[C@@H]3C[C@@H]1C2.Cl.Cl.Cl
MIC (Escherichia coli [1]): 16 µg/mL
MIC (Streptococcus pneumoniae [2]): 4 µg/mL
MIC (Streptococcus pneumoniae [3]): 0.25 µg/mL
MIC (Staphylococcus aureus [4]): 0.063 µg/mL
MIC (Staphylococcus aureus [5]): 1 µg/mL
MIC (Klebsiella pneumoniae): 8 µg/mL
IC50 (Escherichia coli [8]): 5.3 µg/mL
MIC (Staphylococcus aureus [7]): 0.5 µg/mL

CN(C)[C@@H]1C(O)=C(C(N)=O)C(=O)[C@@]2(O)C(O)=C3C(=O)c4c(O)cncc4C[C@H]3C[C@@H]12.Cl.Cl
MIC (Escherichia coli [1]): > 32 µg/mL
MIC (Streptococcus pneumoniae [2]): 32 µg/mL
MIC (Streptococcus pneumoniae [3]): 0.25 µg/mL
MIC (Staphylococcus aureus [4]): 1 µg/mL
MIC (Staphylococcus aureus [5]): 32 µg/mL
MIC (Klebsiella pneumoniae): 1 µg/mL
MIC (Escherichia coli [6]): 0.5 µg/mL
MIC (Staphylococcus aureus [7]): 16 µg/mL

CN(C)[C@@H]1C(O)=C(C(N)=O)C(=O)[C@@]2(O)C(O)=C3C(=O)c4c(O)cnc(-c5ccccc5)c4C[C@H]3C[C@@H]12.Cl.Cl
MIC (Escherichia coli [1]): > 32 µg/mL
MIC (Streptococcus pneumoniae [2]): 4 µg/mL
MIC (Streptococcus pneumoniae [3]): 0.031 µg/mL
MIC (Staphylococcus aureus [4]): 0.063 µg/mL
MIC (Staphylococcus aureus [5]): 32 µg/mL
MIC (Klebsiella pneumoniae): 2 µg/mL
MIC (Escherichia coli [6]): 0.5 µg/mL
MIC (Staphylococcus aureus [7]): 1 µg/mL

CC(C)CNc1nc(Cl)c2c(c1O)C(=O)C1=C(O)[C@]3(O)C(=O)C(C(N)=O)=C(O)[C@@H](N(C)C)[C@@H]3C[C@@H]1C2.Cl.Cl.Cl
MIC (Escherichia coli [1]): > 32 µg/mL
MIC (Streptococcus pneumoniae [2]): 8 µg/mL
MIC (Streptococcus pneumoniae [3]): 1 µg/mL
MIC (Staphylococcus aureus [4]): 0.5 µg/mL
MIC (Staphylococcus aureus [5]): 1 µg/mL
MIC (Klebsiella pneumoniae): > 32 µg/mL
MIC (Escherichia coli [6]): 16 µg/mL
MIC (Staphylococcus aureus [7]): 0.5 µg/mL

CCCc1nc(N(C)C)c2c(c1O)C(=O)C1=C(O)[C@]3(O)C(=O)C(C(N)=O)=C(O)[C@@H](N(C)C)[C@@H]3C[C@@H]1C2.Cl.Cl
MIC (Escherichia coli [1]): > 32 µg/mL
MIC (Streptococcus pneumoniae [2]): 2 µg/mL
MIC (Streptococcus pneumoniae [3]): 1 µg/mL
MIC (Staphylococcus aureus [4]): 1 µg/mL
MIC (Staphylococcus aureus [5]): 2 µg/mL
MIC (Klebsiella pneumoniae): 16 µg/mL
MIC (Escherichia coli [6]): 16 µg/mL
MIC (Staphylococcus aureus [7]): 1 µg/mL

COc1ncc(O)c2c1C[C@H]1C[C@H]3[C@H](N(C)C)C(O)=C(C(N)=O)C(=O)[C@@]3(O)C(O)=C1C2=O.Cl.Cl
MIC (Escherichia coli [1]): > 32 µg/mL
MIC (Streptococcus pneumoniae [2]): 16 µg/mL
MIC (Streptococcus pneumoniae [3]): 0.063 µg/mL
MIC (Staphylococcus aureus [4]): 0.125 µg/mL
MIC (Staphylococcus aureus [5]): 8 µg/mL
MIC (Klebsiella pneumoniae): 1 µg/mL
MIC (Escherichia coli [6]): 0.25 µg/mL
MIC (Staphylococcus aureus [7]): 4 µg/mL
